Measurements from PMC2886165 (Biochimica et biophysica acta, 2010).
Several values for one entry are separate records, joined by “and”; a condition that tells them apart may be missing. Equal entries are not always repeated. Where two headings read alike, the source gives them in different places.

Legend:
Gal4-RORγ LBD [1] = biological target: T1, Gal4-RORγ LBD (Homo sapiens, UniProt P51449); details: previous study; cited from earlier work
T1 sequence (P51449 269-508 limits assumed): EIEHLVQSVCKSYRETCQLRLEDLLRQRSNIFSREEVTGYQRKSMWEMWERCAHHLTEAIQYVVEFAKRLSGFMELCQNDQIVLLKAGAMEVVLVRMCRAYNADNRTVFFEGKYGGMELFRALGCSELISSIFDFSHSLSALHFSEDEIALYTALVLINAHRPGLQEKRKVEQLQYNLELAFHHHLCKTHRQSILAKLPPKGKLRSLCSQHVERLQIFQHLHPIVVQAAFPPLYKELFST

Gal4-RORα LBD [2] = biological target: T2, Gal4-RORα LBD (Homo sapiens, UniProt P35398); details: previous study; cited from earlier work
T2 sequence (P35398 272-510 limits assumed): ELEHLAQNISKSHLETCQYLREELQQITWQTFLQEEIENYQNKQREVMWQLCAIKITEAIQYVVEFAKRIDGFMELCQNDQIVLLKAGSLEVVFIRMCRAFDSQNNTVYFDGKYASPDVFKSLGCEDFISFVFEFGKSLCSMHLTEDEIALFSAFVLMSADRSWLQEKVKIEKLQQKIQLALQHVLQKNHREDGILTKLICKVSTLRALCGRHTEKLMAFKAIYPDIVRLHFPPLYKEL

[3] = biological target: T3, RORα / SRC-2 on BMAL1 promoter (Homo sapiens, UniProt P35398); assay type: cell-based; details: 10 μM, 24 hours, HepG2
T3 sequence (P35398 1-523): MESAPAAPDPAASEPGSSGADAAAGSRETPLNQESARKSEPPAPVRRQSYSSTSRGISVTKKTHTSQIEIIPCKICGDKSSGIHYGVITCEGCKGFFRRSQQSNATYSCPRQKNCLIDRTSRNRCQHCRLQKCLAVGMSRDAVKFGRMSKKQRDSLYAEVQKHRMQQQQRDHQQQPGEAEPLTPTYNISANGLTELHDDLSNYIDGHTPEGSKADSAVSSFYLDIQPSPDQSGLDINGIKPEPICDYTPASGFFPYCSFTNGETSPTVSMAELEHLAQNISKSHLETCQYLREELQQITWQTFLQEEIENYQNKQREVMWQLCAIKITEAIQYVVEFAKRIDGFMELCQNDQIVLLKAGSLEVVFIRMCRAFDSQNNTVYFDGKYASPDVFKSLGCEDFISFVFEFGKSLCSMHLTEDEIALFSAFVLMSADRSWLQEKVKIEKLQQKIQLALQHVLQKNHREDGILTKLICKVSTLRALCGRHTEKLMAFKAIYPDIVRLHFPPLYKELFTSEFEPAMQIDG
How it was run: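 HepG2 cells (MEM, 10% FBS, 37 °C, 5% CO2) infected with RORα adenovirus for 24 h, then given vehicle or 10 μM test compound for a further 24 h. First IP with anti-FLAG; re-IP with anti-SRC2, anti-RNA Pol II (positive control) or IgG (negative control). Bmal1 promoter amplified by PCR; band intensity averaged over three experiments.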

full-length RORγ = biological target: T4, full-length RORγ (Homo sapiens, UniProt P51449); assay type: cell-based; details: 10 μM, HEK293
T4 sequence (P51449 1-518): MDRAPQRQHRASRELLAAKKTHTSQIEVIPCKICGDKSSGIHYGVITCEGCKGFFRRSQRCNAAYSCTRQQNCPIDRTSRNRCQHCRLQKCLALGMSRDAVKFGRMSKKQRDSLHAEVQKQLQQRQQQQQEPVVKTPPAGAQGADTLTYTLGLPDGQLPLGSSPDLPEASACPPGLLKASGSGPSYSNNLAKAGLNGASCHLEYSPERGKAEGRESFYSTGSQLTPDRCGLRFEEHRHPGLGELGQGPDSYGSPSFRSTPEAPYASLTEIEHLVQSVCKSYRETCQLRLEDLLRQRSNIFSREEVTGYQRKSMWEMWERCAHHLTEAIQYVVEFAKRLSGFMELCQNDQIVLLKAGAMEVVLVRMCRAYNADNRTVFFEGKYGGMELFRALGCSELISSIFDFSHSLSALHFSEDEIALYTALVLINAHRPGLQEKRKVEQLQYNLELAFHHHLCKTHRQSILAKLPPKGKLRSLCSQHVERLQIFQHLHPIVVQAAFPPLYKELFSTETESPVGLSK
How it was run: (§1)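 HEK293 cells (DMEM, 10% FBS, 37 °C, 5% CO2) plated at 15 × 10^3 cells/well 24 h before transfection. Lipofectamine 2000 cotransfection of full-length receptor expression vector plus Bmal1 promoter-luciferase reporter. Vehicle or 10 μM test compound added 16 h post-transfection; dual luciferase read 24 h later. Mean ± S.E. of four wells, repeated at least three times; paired t test.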

Gal4-RORα LBD [4] = biological target: T2, Gal4-RORα LBD; assay: Gal4-RORα LBD cotransfection luciferase assay in HEK293 cells; assay type: cell-based; details: for effect on constitutive activity: single dose of 10 μM
How it was run: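 Gal4-RORα LBD plasmid transfected into HEK293 cells with Lipofectamine 2000; cells plated 15 × 10^3/well 24 h earlier. […] Dual luciferase read after 24 h; four wells per point, ≥3 repeats. IC50 derived by non-linear regression; dose responses analysed by one-way ANOVA.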

RORα = biological target: T5, RORα (Homo sapiens, UniProt P35398); assay: RORα cotransfection assay, G6Pase promoter luciferase reporter; assay type: cell-based; details: 10 μM, HepG2 (Figure 3C legend)
T5 sequence (P35398 1-523): T3 sequence (P35398 1-523)

Gal4-RORγ LBD [5] = biological target: T1, Gal4-RORγ LBD; assay: Gal4-RORγ LBD cotransfection luciferase assay in HEK293 cells; assay type: cell-based; details: for effect on constitutive activity: single dose of 10 μM
full-length RORα = biological target: T6, full-length RORα (Homo sapiens, UniProt P35398); assay type: cell-based; details: 10 μM, HEK293
T6 sequence (P35398 1-523): T3 sequence (P35398 1-523)
How it was run: as §1

RORα LBD = biological target: T7, RORα LBD (Homo sapiens, UniProt P35398); assay type: binding; details: competition with 3 nM [3H]-25-hydroxycholesterol, Cheng-Prusoff
T7 sequence (P35398 272-510 limits assumed): T2 sequence (P35398 272-510 limits assumed)

[6] = tested on: RORα target genes (BMAL1, REV-ERBα); assay: Quantitative PCR of RORα target genes in HepG2 cells; assay type: cell-based, human; details: 10 μM
How it was run: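 HepG2 cells treated with 10 μM test compound, with RORα-targeting siRNA or scrambled control siRNA. Total RNA extracted, reverse-transcribed and quantified by real-time PCR using human BMAL1 and REV-ERBα primers.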

RORγ LBD = biological target: T8, RORγ LBD (Homo sapiens, UniProt P51449); assay type: binding
T8 sequence (P51449 269-508 limits assumed): T1 sequence (P51449 269-508 limits assumed)

LXRs = details: cited from earlier work

C[C@@H](CO)CCC[C@@H](C)[C@H]1CC[C@H]2[C@@H]3CC=C4C[C@@H](O)CC[C@]4(C)[C@H]3CC[C@]12C [27-OHC]
effect on activity of RORγ (Gal4-RORγ LBD [1]): unable to affect the activity | effect on activity of RORα (Gal4-RORα LBD [2]): unable to affect the activity

CC(C)CC[C@@H](O)[C@@H](C)[C@H]1CC[C@H]2[C@@H]3CC=C4C[C@@H](O)CC[C@]4(C)[C@H]3CC[C@]12C [22-OHC]
effect on activity of RORγ (Gal4-RORγ LBD [1]): unable to affect the activity | effect on activity of RORα (Gal4-RORα LBD [2]): unable to affect the activity

CC(C)[C@@H](O)CC[C@@H](C)[C@H]1CC[C@H]2[C@@H]3CC=C4C[C@@H](O)CC[C@]4(C)[C@H]3CC[C@]12C [24S-OHC, 24S-hydroxycholesterol]
reduction of SRC-2 recruited versus DMSO control [3]: ~50% | suppression of Bmal1 driven reporter gene expression (full-length RORγ): 20-40% | reduction of transcriptional activity (Gal4-RORα LBD [4]; 10 μM): 30 to 40% | Maximal suppression (Gal4-RORα LBD [4]; dose-response): ~30% | IC50 (Gal4-RORα LBD [4]; read-out: IC50 (suppression of transcriptional activity), dose-response): 0.62 µM | suppression of G6Pase promoter reporter expression (RORα): approximately 30% | reduction of transcriptional activity (Gal4-RORγ LBD [5]; 10 μM, HEK293): 30 to 40% | Maximal suppression (Gal4-RORγ LBD [5]; dose-response, HEK293): ~30% | IC50 (Gal4-RORγ LBD [5]; read-out: IC50 (suppression of transcriptional activity), dose-response, HEK293): 1.3 µM | suppression of Bmal1 driven reporter gene expression (full-length RORα): 20-40% | Ki (RORα LBD): 0.027 µM | decrease of BMAL1 mRNA expression [6]: 38% | decrease of REV-ERBα mRNA expression [6]: 33% | Ki (RORγ LBD; competition with 3 nM [3H]-25-hydroxycholesterol, Cheng-Prusoff): ~0.025 µM and 0.025 µM

C[C@H](CC[C@@H]1OC1(C)C)[C@H]1CC[C@H]2[C@@H]3CC=C4C[C@@H](O)CC[C@]4(C)[C@H]3CC[C@]12C [24,25-epoC, 24(S),25 epoxycholesterol]
effect on constitutive activity (Gal4-RORα LBD [4]): without having any significant effect | IC50 (Gal4-RORγ LBD [5]): 0.28 µM | effect on constitutive activity (Gal4-RORγ LBD [5]; HEK293): suppresses the activity | Ki (RORγ LBD): 0.02 µM

CC(C)CCC[C@@H](C)[C@H]1CC[C@H]2[C@@H]3C(=O)C=C4C[C@@H](O)CC[C@]4(C)[C@H]3CC[C@]12C [7-ketocholesterol]
affinity for the LXRs (LXRs): no affinity

CC(C)[C@H](O)CC[C@@H](C)[C@H]1CC[C@H]2[C@@H]3CC=C4C[C@@H](O)CC[C@]4(C)[C@H]3CC[C@]12C [24R-OHC, 24R-hydroxycholesterol]
effect on constitutive activity (Gal4-RORα LBD [4]): no effect | IC50 (Gal4-RORγ LBD [5]): 0.09 µM | effect on constitutive activity (Gal4-RORγ LBD [5]; HEK293): significant decrease in the constitutive activity | Ki (RORγ LBD): 0.102 µM

CC(C)CCC[C@@H](C)[C@H]1CC[C@H]2[C@@H]3[C@H](O)C=C4C[C@@H](O)CC[C@]4(C)[C@H]3CC[C@]12C [7α-OHC]
affinity for the LXRs (LXRs): no affinity

C[C@H](CCCC(C)(C)O)[C@H]1CC[C@H]2[C@@H]3CC=C4C[C@@H](O)CC[C@]4(C)[C@H]3CC[C@]12C [25-OHC, 25-hydroxycholesterol]
effect on activity of RORα (Gal4-RORα LBD [2]): unable to affect the activity
